From ChEMBL document CHEMBL4706487, “Antitumor agents 7. Synthesis, antiproliferative activity and molecular modeling of new l-lysine-conjugated pyridophenoxazinones as potent DNA-binding ligands and topoisomerase IIα inhibitors” (Eur J Med Chem, 2020)
Calls of active or inactive are those of the source. The rule behind the calls is not given here. Starred links: 1 amine or outer side, 2 acyl side, 3 side chain; linkers in the order of their positions; H or OH if unused. Positions of bridges follow the written chain, without caps; N, C: chain ends. Non-standard residues stand in square brackets, D forms with d. Residues, ends and D or L forms follow the SMILES beside them. Chains are numbered I, II in the order given. Actinocin(1to9) = Cc1c2oc3c(C)ccc(C(=O)[*:2])c3nc-2c(C(=O)[*:1])c(N)c1=O; NMeV = CN[C@H](C(=O)O)C(C)C; Sar = CNCC(=O)O

Key:
Calf thymus DNA [1] = test: Binding affinity to calf thymus DNA assessed as hypochromism by UV-vis spectroscopy; details: Bos taurus
MCF7 [2] = test: Induction of cell cycle arrest in human MCF7 cells assessed as accumulation of cells at G0/G1 phase at 0.1 uM after 12 hrs by flow cytometry (reference value: 51.7%); format: functional
In short: (§1)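 MCF-7 cells exposed continuously to vehicle or 0.1 µM drug for 12, 24 and 48 h. Cell cycle distribution was assessed by flow cytometry.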

DNA [3] = test: Binding affinity at Escherichia coli pBR322 DNA assessed as unwinding of supercoiled DNA at 0.1 uM incubated for 10 mins in presence of human topoisomerase 1 by agarose gel based electrophoresis; format: nucleic-acid assay
In short: (§2)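 Intercalation assay with relaxed pBR322 (300 ng) and 2 units human Topo I in 50 mM Tris-HCl pH 7.5, 2.5 mM MgCl₂, 0.5 mM DTT and 50 µg/mL BSA, run 10 min at 37 °C. Stopped by phenol/chloroform/isoamyl alcohol extraction. Products run on 1.2% agarose in TAE, 2 V/cm for 15 h, then EtBr-stained. EtBr served as control; three independent experiments.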

HT-29 = test: Antiproliferative activity against human HT-29 cells assessed as cell viability measured after 4 days by MTT assay; format: functional, cell-based; details: HT-29, 96 h
In short: (§3)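 Leukemia/lymphoma cells (RPMI 1640, 10% FCS) resuspended at 1 × 10⁵ cells/mL with serial drug dilutions and read by MTT after 96 h at 37 °C. Solid-tumor cells (own media, 10% FCS) were seeded at 5 × 10⁴ cells/mL, allowed 16 h to adhere, then dosed and read by MTT 4 days later. IC50 was derived by linear regression of growth as % of untreated controls.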

G-361 = test: Antiproliferative activity against human G-361 cells assessed as cell viability measured after 4 days by MTT assay; format: functional, cell-based; details: G-361, 96 h
In short: as §3

MCF7 [4] = test: Induction of cell cycle arrest in human MCF7 cells assessed as accumulation of cells at G2/M phase at 0.1 uM after 12 hrs by flow cytometry (reference value: 17%); format: functional
In short: as §1

MCF7 [5] = test: Antiproliferative activity against human MCF7 cells assessed as cell viability measured after 4 days by MTT assay; format: functional, cell-based; details: MCF7, 96 h
In short: as §3

CCRF-CEM = test: Antiproliferative activity against human CCRF-CEM cells assessed as cell viability measured after 4 days by MTT assay; format: functional, cell-based; details: 96 h
In short: as §3

DNA [6] = test: Binding affinity at Escherichia coli pBR322 DNA assessed as unwinding of supercoiled DNA at 10 uM incubated for 10 mins in presence of human topoisomerase 1 by agarose gel based electrophoresis; format: nucleic-acid assay
In short: as §2

ACHN = test: Antiproliferative activity against human ACHN cells assessed as cell viability measured after 4 days by MTT assay; format: functional, cell-based; details: 96 h
In short: as §3

[7] = biological target: DNA topoisomerase 2-alpha (Homo sapiens) (UniProt P11388); test: Inhibition of human topoisomerase 2alpha mediated pBR322 DNA relaxation at 1.5 uM by agarose gel electrophoresis relative to control
[8] = biological target: DNA topoisomerase 2-alpha (Homo sapiens) (UniProt P11388); test: Inhibition of human topoisomerase 2alpha mediated pBR322 DNA relaxation at 0.7 uM by agarose gel electrophoresis relative to control
MCF7 [9] = test: Induction of cell cycle arrest in human MCF7 cells assessed as accumulation of cells at G0/G1 phase at 0.1 uM after 24 hrs by flow cytometry (reference value: 51.7%); format: functional
In short: as §1

MCF7 [10] = test: Induction of DNA damage in human MCF7 cells assessed as increase in gammaH2AX foci at 5 to 10 uM measured after 0.5 to 3 hrs by Western blot analysis; format: functional, cell-based; details: dose 5-10 µM, time 0.5-3 hrs
In short: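 MCF-7 cells were treated for 0.5, 1 and 3 h, washed with ice-cold PBS and lysed in RIPA buffer containing PMSF and protease inhibitors. Lysates run on SDS-PAGE, blotted to PVDF and probed for H2AX, with β-actin as loading control. Detection by HRP secondary antibody and enhanced chemiluminescence.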

MCF7 [11] = test: Induction of cell cycle arrest in human MCF7 cells assessed as accumulation of cells at S phase at 0.1 uM after 12 hrs by flow cytometry (reference value: 31.3%); format: functional
In short: as §1

MCF7 [12] = test: Induction of DNA damage in human MCF7 cells assessed as increase tail length at 1 to 10 uM after 24 hrs by comet assay; format: functional, cell-based; details: dose 1-10 µM
In short: (§4)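 About 1 × 10⁵ MCF-7 cells seeded; after 24 h, drug added for 24 h, with 10 µM VP-16 as positive control. Alkaline comet assay: lysis 1 h at 4 °C at pH 10, unwinding at pH 13, then electrophoresis at 30 V for 15 min. Slides neutralized, PI-stained and imaged by fluorescence microscopy at 10×. Tail lengths were taken from randomly selected cells.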

Calf thymus DNA [13] = test: Binding affinity to calf thymus DNA assessed as isosbestic point by UV-vis spectroscopy; format: nucleic-acid assay; details: Bos taurus
In short: (§5)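 ctDNA held at 0.2 mM in phosphate buffer pH 7 and titrated with drug from […]. UV-vis spectra recorded in a 1 cm quartz cuvette. Binding constant was taken by the mole-ratio method from optical density changes at 260 nm, using a double reciprocal plot.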

MCF7 [14] = test: Induction of cell cycle arrest in human MCF7 cells assessed as accumulation of cells at S phase at 0.1 uM after 24 hrs by flow cytometry (reference value: 31.3%); format: functional
In short: as §1

MCF7 [15] = test: Induction of cell cycle arrest in human MCF7 cells assessed as accumulation of cells at S phase at 0.1 uM after 48 hrs by flow cytometry (reference value: 31.3%); format: functional
In short: as §1

[16] = biological target: DNA topoisomerase 2-alpha (Homo sapiens) (UniProt P11388); test: Poison activity at human topo2alpha assessed as induction of accumulation of topo-2/DNA cleavage complex formation at 1 to 5 uM using […] plasmid incubated for 10 mins by agarose gel electrophoresis; details: dose 1-5 µM
In short: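 Supercoiled pBR322 incubated with purified Topo IIα and drug for 10 min at 30 °C. Stopped with 0.35% SDS plus 0.3 mg/mL proteinase K (final), then 1 h at 56 °C. Products run on 1.2% agarose gels containing EtBr. Linear DNA quantified by gel densitometry; averages of three independent experiments.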

Calf thymus DNA [17] = test: Binding affinity to calf thymus DNA assessed as lamda max by UV-vis spectroscopy; format: nucleic-acid assay; details: Bos taurus
In short: as §5

Calf thymus DNA [18] = test: Binding affinity to calf thymus DNA assessed as red shift by UV-vis spectroscopy; format: nucleic-acid assay; parameters: unit not given here; details: Bos taurus
In short: as §5

MCF7 [19] = test: Induction of cell cycle arrest in human MCF7 cells assessed as accumulation of cells at G0/G1 phase at 0.1 uM after 48 hrs by flow cytometry (reference value: 51.7%); format: functional
In short: as §1

MCF7 [20] = test: Induction of cell cycle arrest in human MCF7 cells assessed as accumulation of cells at G2/M phase at 0.1 uM after 48 hrs by flow cytometry (reference value: 17%); format: functional
In short: as §1

SK-MEL-28 = test: Antiproliferative activity against human SKMEL-28 cells assessed as cell viability measured after 4 days by MTT assay; format: functional, cell-based; details: SK-MEL-28, 96 h
In short: as §3

[21] = biological target: DNA topoisomerase 2-beta (Homo sapiens) (UniProt Q02880); test: Poison activity at topo2beta (unknown origin) assessed as induction of accumulation of topo-2/DNA cleavage complex formation by agarose gel electrophoresis
MCF7 [22] = test: Induction of DNA damage in human MCF7 cells assessed as increase tail length at 10 uM after 24 hrs by comet assay (reference value: 8%); format: functional
In short: as §4

CCRF-SB = test: Antiproliferative activity against human CCRF-SB cells assessed as cell viability measured after 4 days by MTT assay; format: functional, cell-based; details: 96 h
In short: as §3

HeLa = test: Antiproliferative activity against human HeLa cells assessed as cell viability measured after 4 days by MTT assay; format: functional, cell-based; details: 96 h
In short: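 Solid-tumor cells (own media, 10% FCS) were seeded at 5 × 10⁴ cells/mL, allowed 16 h to adhere, then dosed and read by MTT 4 days later. IC50 was derived by linear regression of growth as % of untreated controls.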

MT4 = test: Antiproliferative activity against human MT-4 cells assessed as cell viability measured after 4 days by MTT assay; format: functional, cell-based; details: MT4, 96 h
In short: as §3

MCF7 [23] = test: Induction of cell cycle arrest in human MCF7 cells assessed as accumulation of cells at G2/M phase at 0.1 uM after 24 hrs by flow cytometry (reference value: 17%); format: functional
In short: as §1

[24] = biological target: DNA topoisomerase 2-alpha (Homo sapiens) (UniProt P11388); test: Inhibition of human topoisomerase 2alpha mediated pBR322 DNA relaxation at 1 uM by agarose gel electrophoresis relative to control
[25] = biological target: DNA topoisomerase 2-alpha (Homo sapiens) (UniProt P11388); test: Inhibition of human topoisomerase 2alpha mediated pBR322 DNA relaxation at 2 uM by agarose gel electrophoresis relative to control

Sequence of DNA topoisomerase 2-alpha (Homo sapiens) (P11388 whole entry): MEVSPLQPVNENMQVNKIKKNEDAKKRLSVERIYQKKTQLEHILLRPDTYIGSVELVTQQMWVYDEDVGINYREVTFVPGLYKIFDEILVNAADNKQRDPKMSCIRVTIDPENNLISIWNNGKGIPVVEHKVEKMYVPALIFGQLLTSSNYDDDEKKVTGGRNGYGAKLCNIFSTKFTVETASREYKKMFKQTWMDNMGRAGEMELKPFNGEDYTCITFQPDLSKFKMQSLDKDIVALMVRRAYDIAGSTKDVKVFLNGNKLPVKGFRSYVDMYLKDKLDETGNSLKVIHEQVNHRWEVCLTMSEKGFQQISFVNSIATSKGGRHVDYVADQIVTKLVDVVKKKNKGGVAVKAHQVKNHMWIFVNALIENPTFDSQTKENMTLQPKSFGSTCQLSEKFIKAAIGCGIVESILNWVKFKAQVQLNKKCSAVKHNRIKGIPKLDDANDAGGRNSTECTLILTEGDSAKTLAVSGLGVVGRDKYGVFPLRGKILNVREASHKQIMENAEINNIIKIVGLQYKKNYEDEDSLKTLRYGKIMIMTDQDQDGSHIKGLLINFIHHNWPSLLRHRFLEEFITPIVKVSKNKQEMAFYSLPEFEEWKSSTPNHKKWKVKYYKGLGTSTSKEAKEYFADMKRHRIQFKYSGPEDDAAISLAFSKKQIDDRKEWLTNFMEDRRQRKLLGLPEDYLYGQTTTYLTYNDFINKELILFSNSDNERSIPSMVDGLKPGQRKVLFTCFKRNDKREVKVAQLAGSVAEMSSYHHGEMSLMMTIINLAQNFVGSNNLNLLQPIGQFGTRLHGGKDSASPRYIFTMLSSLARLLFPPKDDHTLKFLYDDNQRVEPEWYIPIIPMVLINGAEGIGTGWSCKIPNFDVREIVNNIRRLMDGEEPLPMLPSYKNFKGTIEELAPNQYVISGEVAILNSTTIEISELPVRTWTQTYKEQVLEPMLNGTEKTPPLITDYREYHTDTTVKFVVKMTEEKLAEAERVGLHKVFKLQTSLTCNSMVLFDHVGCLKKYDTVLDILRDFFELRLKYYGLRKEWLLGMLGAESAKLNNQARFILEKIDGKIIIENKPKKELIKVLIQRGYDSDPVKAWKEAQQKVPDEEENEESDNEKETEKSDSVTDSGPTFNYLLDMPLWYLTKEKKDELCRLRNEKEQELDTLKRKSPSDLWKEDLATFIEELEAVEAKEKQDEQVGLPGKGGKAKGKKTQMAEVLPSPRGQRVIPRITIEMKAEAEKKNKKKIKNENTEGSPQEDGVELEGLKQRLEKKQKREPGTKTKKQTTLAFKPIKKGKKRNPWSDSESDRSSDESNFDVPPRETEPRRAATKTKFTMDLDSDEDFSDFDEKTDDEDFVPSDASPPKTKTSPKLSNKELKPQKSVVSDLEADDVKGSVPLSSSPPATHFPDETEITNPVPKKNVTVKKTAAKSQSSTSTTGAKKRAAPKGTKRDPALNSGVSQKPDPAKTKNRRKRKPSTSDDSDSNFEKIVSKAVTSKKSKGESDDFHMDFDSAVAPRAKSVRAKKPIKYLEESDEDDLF
Sequence of DNA topoisomerase 2-beta (Homo sapiens) (Q02880 whole entry): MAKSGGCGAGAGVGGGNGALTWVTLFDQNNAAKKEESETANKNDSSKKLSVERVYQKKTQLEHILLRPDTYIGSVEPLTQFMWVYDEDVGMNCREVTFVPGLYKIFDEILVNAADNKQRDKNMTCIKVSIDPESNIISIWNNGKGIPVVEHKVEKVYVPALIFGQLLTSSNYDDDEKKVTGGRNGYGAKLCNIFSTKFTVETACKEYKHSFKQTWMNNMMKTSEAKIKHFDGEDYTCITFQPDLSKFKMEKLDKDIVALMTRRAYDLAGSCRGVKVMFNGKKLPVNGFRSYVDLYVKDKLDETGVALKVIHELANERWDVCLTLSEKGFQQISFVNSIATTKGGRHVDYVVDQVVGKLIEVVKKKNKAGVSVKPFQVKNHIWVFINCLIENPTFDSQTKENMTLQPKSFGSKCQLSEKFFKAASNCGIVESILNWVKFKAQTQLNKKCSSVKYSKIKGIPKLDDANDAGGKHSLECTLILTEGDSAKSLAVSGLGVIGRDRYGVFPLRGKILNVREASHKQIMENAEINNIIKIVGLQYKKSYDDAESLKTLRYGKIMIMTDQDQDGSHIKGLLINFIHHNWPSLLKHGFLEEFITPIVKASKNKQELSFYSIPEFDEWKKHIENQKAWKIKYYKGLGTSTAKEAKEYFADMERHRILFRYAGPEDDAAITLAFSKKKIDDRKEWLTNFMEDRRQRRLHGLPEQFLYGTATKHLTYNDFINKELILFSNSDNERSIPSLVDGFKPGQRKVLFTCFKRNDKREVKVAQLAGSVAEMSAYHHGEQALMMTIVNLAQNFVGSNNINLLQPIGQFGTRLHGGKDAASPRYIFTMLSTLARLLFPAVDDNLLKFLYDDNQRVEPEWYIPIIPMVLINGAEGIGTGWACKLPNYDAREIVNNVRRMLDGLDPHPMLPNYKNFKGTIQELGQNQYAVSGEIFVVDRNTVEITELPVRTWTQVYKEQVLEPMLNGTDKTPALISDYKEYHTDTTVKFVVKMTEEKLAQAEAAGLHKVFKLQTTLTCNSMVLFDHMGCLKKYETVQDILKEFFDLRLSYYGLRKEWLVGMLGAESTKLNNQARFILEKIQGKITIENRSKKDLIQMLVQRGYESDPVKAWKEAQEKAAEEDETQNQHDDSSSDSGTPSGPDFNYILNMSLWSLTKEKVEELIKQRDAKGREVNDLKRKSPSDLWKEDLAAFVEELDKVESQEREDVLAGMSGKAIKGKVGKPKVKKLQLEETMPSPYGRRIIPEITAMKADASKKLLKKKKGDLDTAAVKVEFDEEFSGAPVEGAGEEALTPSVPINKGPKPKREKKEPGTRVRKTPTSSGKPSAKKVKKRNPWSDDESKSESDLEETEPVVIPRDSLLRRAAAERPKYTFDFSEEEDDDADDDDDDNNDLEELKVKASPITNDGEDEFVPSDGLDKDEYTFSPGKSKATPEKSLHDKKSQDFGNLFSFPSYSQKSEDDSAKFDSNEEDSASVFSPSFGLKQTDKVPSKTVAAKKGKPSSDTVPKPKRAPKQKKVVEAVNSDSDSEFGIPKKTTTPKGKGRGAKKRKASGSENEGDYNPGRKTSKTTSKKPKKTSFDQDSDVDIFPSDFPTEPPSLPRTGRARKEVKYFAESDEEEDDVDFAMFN

Row | Compound | Activity (Calf thymus DNA [1]) | IC50 (HT-29) | IC50 (MCF7 [5]) | IC50 (CCRF-CEM) | Activity (DNA [6]) | IC50 (ACHN) | Activity (Calf thymus DNA [13]) | Activity (Calf thymus DNA [17]) | Activity (Calf thymus DNA [18]) | IC50 (SK-MEL-28) | IC50 (CCRF-SB) | IC50 (HeLa) | IC50 (G-361) | IC50 (MT4) | also measured
1 | Cc1c2oc3c(C)ccc(C(=O)N[C@@H]4C(=O)N[C@H](C(C)C)C(=O)N5CCC[C@H]5C(=O)N(C)CC(=O)N(C)[C@@H](C(C)C)C(=O)O[C@@H]4C)c3nc-2c(C(=O)N[C@@H]2C(=O)N[C@H](C(C)C)C(=O)N3CCC[C@H]3C(=O)N(C)CC(=O)N(C)[C@@H](C(C)C)C(=O)O[C@@H]2C)c(N)c1=O [DACTINOMYCIN] (I: T[dV]P[Sar][NMeV] / II: T[dV]P[Sar][NMeV]; ester I:1-I:C, II:1-II:C; linker I:N-II:N via Actinocin(1to9)) |  |  |  |  |  |  |  |  |  |  |  |  | 6 nM |  | 
2 | NCCCC[C@H](NC(=O)c1ccc2oc3cc(=O)c4cccnc4c-3nc2c1)C(=O)O | 19% | 200 nM | 100 nM | 160 nM |  | 80 nM | 280 nm | 445 | 447 | 210 nM | 160 nM | 100 nM | 50 nM | 200 nM | 
3 | COc1cc([C@@H]2c3cc4c(cc3[C@@H](O[C@@H]3O[C@@H]5CO[C@@H](C)O[C@H]5[C@H](O)[C@H]3O)[C@H]3COC(=O)[C@H]23)OCO4)cc(OC)c1O [ETOPOSIDE] |  |  |  |  |  |  |  |  |  | 1100 nM |  | 3000 nM | 2300 nM |  | 
4 | NCCCC[C@H](NC(=O)c1ccc2oc3cc(=O)c4ncccc4c-3nc2c1)C(=O)O | 30% | 80 nM | 100 nM | 100 nM | Active | 100 nM | 343 nm | 437 | 440 | 120 nM | 120 nM | 80 nM | 60 nM | 90 nM | 

The remaining molecules from weak to strong by IC50 (CCRF-CEM), led by results:

Row | Activity (Calf thymus DNA [1]) | IC50 (HT-29) | IC50 (MCF7 [5]) | IC50 (CCRF-CEM) | Activity (DNA [6]) | IC50 (ACHN) | Activity (Calf thymus DNA [13]) | Activity (Calf thymus DNA [17]) | Activity (Calf thymus DNA [18]) | IC50 (SK-MEL-28) | IC50 (CCRF-SB) | IC50 (HeLa) | Compound | IC50 (G-361) | IC50 (MT4) | also measured
5 | 28 | 3 nM | 7 nM | 20 nM | Active | 8 nM | 395 nm | 443 | 447 | 2 nM | 20 nM | 5 nM | NCCCC[C@H](NC(=O)c1ccc2nc3c4cccnc4c(=O)cc-3oc2c1)C(=O)O | 1 nM | 10 nM | Activity (DNA [3]): Active; inhibition [24]: 50%; Activity [16]: Active; inhibition [25]: 100%
6 |  |  |  | 20 nM |  |  |  |  |  |  |  |  | COc1cccc2c1C(=O)c1c(O)c3c(c(O)c1C2=O)C[C@@](O)(C(=O)CO)C[C@@H]3O[C@H]1C[C@H](N)[C@H](O)[C@H](C)O1 [DOXORUBICIN] |  |  | 
7 | 58% | 4 nM | 3 nM | 3 nM | Active | 5 nM | 340 nm | 443 | 448 | 2 nM | 5 nM | 5 nM | N[C@@H](CCCCNC(=O)c1ccc2nc3c4cccnc4c(=O)cc-3oc2c1)C(=O)O | 6 nM | 6 nM | Activity (MCF7 [2]): 51.71%; Activity (DNA [3]): Active; Activity (MCF7 [4]): 17.8%; inhibition [7]: 100%; inhibition [8]: 50%; Activity (MCF7 [9]): 48%; Activity (MCF7 [10]): Active; Activity (MCF7 [11]): 30.5%; Activity (MCF7 [12]): Active; Activity (MCF7 [14]): 26%; Activity (MCF7 [15]): 8.73%; Activity [16]: Active; Activity (MCF7 [19]): 42.5%; Activity (MCF7 [20]): 48.77%; Activity [21]: inactive; Activity (MCF7 [22]): 50%; Activity (MCF7 [23]): 26%
